The values below come from ChEMBL document CHEMBL4219216, “2-Aminoquinazolin-4(3H)-one based plasmepsin inhibitors with improved hydrophilicity and selectivity” (Bioorg Med Chem, 2018).

Values after ≈ are worked out from the molar mass of the structure shown.

One may read the IC50 as the concentration that inhibits the measured activity by half. By solubility is commonly meant the dissolved amount per volume that the medium holds. Higher therefore signals much dissolved substance.

The target in one series is Plasmepsin I (Plasmodium falciparum, UniProt P39898). The experiment in a line: Inhibition of Plasmodium falciparum plasmepsin-1 using DABCYL-Glu-Arg-Nle-Phe-Leu-Ser-Phe-Pro-EDANS as substrate preincubated for 30 mins followed by substrate addition measured every 1 min within 8 to 15 mins by FRET assay. The procedure, abridged: (§1)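 Test compounds at 0.01-100 μM preincubated with enzyme in 0.1 M NaOAc pH 4.5, 10% glycerol, for 30 min at 37 °C. […] Fluorescence (Ex 336, Em 490 nm) read at 37 °C. Rate taken from the linear interval only. Triplicate experiments, IC50 from dose-response fit.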
Sequence of Plasmepsin I (P39898 whole entry): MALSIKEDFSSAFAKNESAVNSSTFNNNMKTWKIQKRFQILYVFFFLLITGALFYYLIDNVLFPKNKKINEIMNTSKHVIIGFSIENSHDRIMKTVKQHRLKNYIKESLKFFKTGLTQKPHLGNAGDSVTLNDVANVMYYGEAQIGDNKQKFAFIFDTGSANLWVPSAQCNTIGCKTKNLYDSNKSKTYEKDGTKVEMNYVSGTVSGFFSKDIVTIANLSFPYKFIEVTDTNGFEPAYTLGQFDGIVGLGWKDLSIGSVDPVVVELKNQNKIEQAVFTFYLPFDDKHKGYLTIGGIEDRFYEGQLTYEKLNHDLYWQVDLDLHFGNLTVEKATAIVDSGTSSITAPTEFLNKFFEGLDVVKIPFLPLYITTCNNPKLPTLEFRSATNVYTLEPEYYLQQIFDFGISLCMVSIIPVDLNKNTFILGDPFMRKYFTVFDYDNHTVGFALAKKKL

A further series deals with Plasmepsin II (Plasmodium falciparum, UniProt P46925). The experiment in a line: Inhibition of Plasmodium falciparum plasmepsin-2 using DABCYL-Glu-Arg-Nle-Phe-Leu-Ser-Phe-Pro-EDANS as substrate preincubated for 30 mins followed by substrate addition measured every 1 min within 8 to 15 mins by FRET assay. In outline: as §1
Sequence of Plasmepsin II (P46925 whole entry): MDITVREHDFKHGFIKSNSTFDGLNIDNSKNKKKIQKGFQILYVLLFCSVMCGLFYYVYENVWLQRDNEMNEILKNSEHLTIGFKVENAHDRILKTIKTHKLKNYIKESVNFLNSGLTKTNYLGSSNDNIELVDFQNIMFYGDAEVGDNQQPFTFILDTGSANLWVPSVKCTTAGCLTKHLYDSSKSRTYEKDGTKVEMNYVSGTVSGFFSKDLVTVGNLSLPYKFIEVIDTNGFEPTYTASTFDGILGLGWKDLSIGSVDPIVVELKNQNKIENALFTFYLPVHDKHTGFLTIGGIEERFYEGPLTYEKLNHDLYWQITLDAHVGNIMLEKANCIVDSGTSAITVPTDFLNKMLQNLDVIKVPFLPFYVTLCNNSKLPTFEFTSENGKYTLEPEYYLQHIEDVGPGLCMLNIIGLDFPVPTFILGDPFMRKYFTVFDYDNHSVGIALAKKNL
Another series has as its target Plasmepsin 4 (Plasmodium falciparum, UniProt Q17SB2). The experiment in a line: Inhibition of Plasmodium falciparum plasmepsin 4 using DABCYL-Glu-Arg-Nle-Phe-Leu-Ser-Phe-Pro-EDANS as substrate preincubated for 30 mins followed by substrate addition measured every 1 min within 8 to 15 mins by FRET assay. The procedure, abridged: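 Plm IV in 0.1 M NaOAc pH 4.5 with 10% glycerol; compounds tested at 0.01–100 μM, preincubated with enzyme 30 min at 37 °C. […] Fluorescence (Ex 336/Em 490 nm) read at 37 °C; rate taken from the linear interval. Triplicate; IC50 fitted from rates; pepstatin A control.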

In another series the target is Cathepsin D (Homo sapiens, UniProt P07339). The series is described as follows: Inhibition of human cathepsin D using DABCYL-Glu-Arg-Nle-Phe-Leu-Ser-Phe-Pro-EDANS as substrate preincubated for 30 mins followed by substrate addition measured every 1 min within 8 to 15 mins by FRET assay.
Sequence of Cathepsin D (P07339 65-162 limits assumed): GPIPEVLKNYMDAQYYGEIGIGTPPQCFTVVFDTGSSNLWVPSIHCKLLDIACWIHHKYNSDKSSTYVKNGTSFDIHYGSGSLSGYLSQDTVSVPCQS
Sequence of Cathepsin D (P07339 169-412 limits assumed): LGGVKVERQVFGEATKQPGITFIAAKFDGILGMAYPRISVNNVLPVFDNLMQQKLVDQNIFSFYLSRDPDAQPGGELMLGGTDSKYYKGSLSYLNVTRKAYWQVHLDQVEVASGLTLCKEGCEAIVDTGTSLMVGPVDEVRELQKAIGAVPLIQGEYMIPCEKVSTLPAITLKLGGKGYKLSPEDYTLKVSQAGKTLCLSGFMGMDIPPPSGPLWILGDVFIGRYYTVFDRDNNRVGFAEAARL
Series [1] in a line: Solubility of the compound in Tris-buffer at pH 7.4 after 16 hrs by HPLC method. It is filed as physicochemical. The following applies: for solubility at 16 h: Tris buffer, pH 7.4. In outline:
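A DMSO stock (≈10 mg/mL) was diluted 10 µL into 2 mL of 0.05 M TRIS pH 7.4 (0.5% DMSO final) and shaken 16 h at 25 °C. After filtering off the precipitate, the solution was quantified by reversed-phase HPLC (UV 210 or 254 nm) against a methanol-diluted ≈0.05 mg/mL standard. Working range ≈0.005-0.05 mg/mL.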

Series [2] concerns the target Plasmepsin I (Plasmodium falciparum) (UniProt P39898). The series is described as follows: Inhibition of Plasmodium falciparum plasmepsin-1 using DABCYL-Glu-Arg-Nle-Phe-Leu-Ser-Phe-Pro-EDANS as substrate preincubated for 30 mins followed by substrate addition measured every 1 min within 8 to 15 mins by FRET assay.

Sequence of Plasmepsin 4 (Q17SB2 whole entry): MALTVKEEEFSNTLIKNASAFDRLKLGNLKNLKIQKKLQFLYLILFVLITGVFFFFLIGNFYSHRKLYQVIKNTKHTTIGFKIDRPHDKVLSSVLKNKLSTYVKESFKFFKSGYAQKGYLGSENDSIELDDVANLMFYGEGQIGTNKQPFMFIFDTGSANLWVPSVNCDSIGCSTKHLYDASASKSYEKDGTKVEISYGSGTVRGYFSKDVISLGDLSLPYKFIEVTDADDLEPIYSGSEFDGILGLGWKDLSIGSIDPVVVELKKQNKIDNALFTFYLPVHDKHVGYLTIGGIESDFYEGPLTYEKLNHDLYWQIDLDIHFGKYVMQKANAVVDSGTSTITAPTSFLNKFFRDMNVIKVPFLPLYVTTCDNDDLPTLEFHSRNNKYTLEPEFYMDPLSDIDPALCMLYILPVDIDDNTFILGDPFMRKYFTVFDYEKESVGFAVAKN
Sequence of Plasmepsin I (Plasmodium falciparum) (P39898 whole entry, looked up): as the sequence (P39898 whole entry) above

Turning to `Nc1nc2cc(-c3ccccc3)cc(-c3ccncc3)c2c(=O)n1CC1CCCO1` (racemic), the IC50 at Plasmepsin I is 5000 nM; against Plasmepsin II it was 1000 nM; on Plasmepsin 4 it was 2400 nM; at Cathepsin D, over 100000 nM.

On to `Nc1nc2cc(-c3ccc(CCCc4ccccc4)cc3)ccc2c(=O)n1C[C@@H]1CC[C@H](c2ccccc2)O1`, for which it took 130 nM to reach half-maximal inhibition against Plasmepsin 4 (IC50). Moreover, in series [1], the solubility at 16 h was under 0.01 µg/mL.

On to `CCCCCc1ccc(-c2cc(CCC(=O)O)c3c(=O)n(CC4CCCO4)c(N)nc3c2)cc1` (racemic), for which the IC50 came to 50 nM against Plasmepsin I, 27 nM against Plasmepsin II, 42 nM against Plasmepsin 4 and 21000 nM on Cathepsin D. The molecule further returned a solubility at 16 h in series [1] of 0.1 µg/mL (≈ 0.216 µM).

Turning to `NC(=O)c1ccc(-c2cc(-c3ccccc3)cc3nc(N)n(CC4CCCO4)c(=O)c23)cc1` (racemic), the IC50 against Plasmepsin I was 3400 nM; against Plasmepsin II, 600 nM; against Plasmepsin 4 it was 2500 nM; against Cathepsin D it was over 100000 nM.

As to `Nc1nc2cc(-c3ccc(CCCc4ccccc4)cc3)cc(CCC(=O)O)c2c(=O)n1CC1CCCO1` (racemic), the IC50 on Plasmepsin I is 740 nM; against Plasmepsin II it was 80 nM; at Plasmepsin 4 it was 30 nM; against Cathepsin D, 13000 nM. For the same molecule, the solubility in series [1] (buffer, pH 7.4, 16 h) stood at 0.01 µg/mL (≈ 0.0195 µM).

As for `Nc1cccc(-c2cc(-c3ccccc3)cc3nc(N)n(CC4CCCO4)c(=O)c23)c1` (racemic), the IC50 is 2000 nM on Plasmepsin I, 820 nM against Plasmepsin II, 1000 nM against Plasmepsin 4 and 93000 nM at Cathepsin D.

Turning to `Oc1ccc(/C=C/c2cc(O)cc(O)c2)cc1` [RESVERATROL], half-maximal inhibition against Cathepsin D (IC50) was put at 138000 nM.

In the case of `CC(C)CC(=O)N[C@H](C(=O)N[C@H](C(=O)N[C@@H](CC(C)C)[C@@H](O)CC(=O)N[C@@H](C)C(=O)N[C@@H](CC(C)C)[C@@H](O)CC(=O)O)C(C)C)C(C)C` [PEPSTATIN], the IC50 at Plasmepsin I came out at 0.42 nM; against Plasmepsin 4 it was 0.3 nM; in series [2] it was 0.42 nM.

Turning to `Nc1nc2cc(-c3ccc(CCCc4ccccc4)cc3)ccc2c(=O)n1CC1CCCO1` (racemic), the IC50 on Plasmepsin I is 1300 nM; on Plasmepsin II, 700 nM; against Plasmepsin 4, 100 nM; against Cathepsin D, over 100000 nM.

As for `Nc1nc2cc(-c3ccccc3)cc(-c3ccc(C(=O)O)cc3)c2c(=O)n1C[C@@H]1CC[C@H](c2ccccc2)O1`, the IC50 against Plasmepsin I was 600 nM; against Plasmepsin II, 280 nM; at Plasmepsin 4, 500 nM; against Cathepsin D it was 20000 nM.

With `CCCCCc1ccc(-c2ccc3c(=O)n(C[C@@H]4CC[C@H](c5ccccc5)O4)c(N)nc3c2)cc1`, at Plasmepsin 4, the half-maximal inhibitory concentration (IC50) turned out to be 100 nM. The molecule also returned a solubility at 16 h in series [1] of under 0.01 µg/mL.

In the case of `CCCCCc1ccc(-c2ccc3c(=O)n(CC4CCCO4)c(N)nc3c2)cc1` (racemic), the IC50 on Plasmepsin I worked out at 700 nM; against Plasmepsin II it was 75 nM; on Plasmepsin 4, 92 nM; against Cathepsin D it was 3200 nM.

Consider `CCCCCCCCc1cc(CCC(=O)O)c2c(=O)n(CC3CCCO3)c(N)nc2c1` (racemic), for which the IC50 on Plasmepsin I is 20 nM; on Plasmepsin II it was 22 nM; against Plasmepsin 4, 110 nM; against Cathepsin D, 430 nM.

`Nc1nc2cc(-c3ccccc3)cc(-c3ccc(C(=O)O)cc3)c2c(=O)n1CC1CCCO1` (racemic): the IC50 stood at 3500 nM against Plasmepsin I, 330 nM at Plasmepsin II, 1400 nM against Plasmepsin 4 and 100000 nM against Cathepsin D.

With `Nc1nc2cc(-c3ccccc3)cc(-c3cccnc3)c2c(=O)n1CC1CCCO1` (racemic), the IC50 at Plasmepsin I worked out at 3000 nM; against Plasmepsin II it was 480 nM; against Plasmepsin 4, 1500 nM; at Cathepsin D it was 71000 nM.

`Nc1nc2cc(-c3ccccc3)cc(-c3cccc(C(=O)O)c3)c2c(=O)n1CC1CCCO1` (racemic): the IC50 was 1000 nM against Plasmepsin I, 500 nM at Plasmepsin II, 1500 nM against Plasmepsin 4 and 98000 nM on Cathepsin D.

As for `CCCCCc1ccc(-c2cc(-c3ccc(C(=O)O)cc3)c3c(=O)n(CC4CCCO4)c(N)nc3c2)cc1` (racemic), the IC50 on Plasmepsin I worked out at 2400 nM; against Plasmepsin II, 23 nM; on Plasmepsin 4, 45 nM; on Cathepsin D, 29000 nM. In series [1], this molecule showed a solubility at 16 h of 0.03 µg/mL (≈ 0.0586 µM).
